Experiments:
SUMO-activating enzyme [1] = biological target: T1, SUMO-activating enzyme (Homo sapiens, UniProt Q9UBT2); experiment: Inhibition of recombinant SAE (unknown origin) assessed as reduction in transfer of SUMO1 to UBC9 using SUMO1 as a substrate in presence of ATP at Km concentration by HTRF assay; type: protein-complex assay
Method in brief: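 HTRF transthiolation assay measuring transfer of SUMO1 to UBC9, the E2 for SAE.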

[2] = Inhibition of recombinant UAE (unknown origin) in presence of ATP at Km concentration by HTRF assay; set-up: species or system Homo sapiens
NEDD8 activating enzyme [3] = biological target: T2, NEDD8 activating enzyme (Homo sapiens, UniProt Q8TBC4); experiment: Inhibition of recombinant NAE (unknown origin) in presence of ATP at Km concentration by HTRF assay; type: protein-complex assay
T2 sequence (Q8TBC4 whole entry): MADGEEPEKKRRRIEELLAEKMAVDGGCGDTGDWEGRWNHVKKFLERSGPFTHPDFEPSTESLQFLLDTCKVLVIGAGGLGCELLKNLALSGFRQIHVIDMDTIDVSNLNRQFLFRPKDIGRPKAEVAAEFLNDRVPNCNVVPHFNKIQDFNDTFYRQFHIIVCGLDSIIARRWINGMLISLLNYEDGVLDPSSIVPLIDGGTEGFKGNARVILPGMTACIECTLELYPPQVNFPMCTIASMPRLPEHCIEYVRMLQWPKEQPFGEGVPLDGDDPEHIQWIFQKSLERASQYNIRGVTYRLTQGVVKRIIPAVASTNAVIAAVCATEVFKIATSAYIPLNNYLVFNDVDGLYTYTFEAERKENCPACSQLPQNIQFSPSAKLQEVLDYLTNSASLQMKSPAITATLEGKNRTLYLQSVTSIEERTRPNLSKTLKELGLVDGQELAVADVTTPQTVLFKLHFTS
T2 sequence (Q13564 whole entry): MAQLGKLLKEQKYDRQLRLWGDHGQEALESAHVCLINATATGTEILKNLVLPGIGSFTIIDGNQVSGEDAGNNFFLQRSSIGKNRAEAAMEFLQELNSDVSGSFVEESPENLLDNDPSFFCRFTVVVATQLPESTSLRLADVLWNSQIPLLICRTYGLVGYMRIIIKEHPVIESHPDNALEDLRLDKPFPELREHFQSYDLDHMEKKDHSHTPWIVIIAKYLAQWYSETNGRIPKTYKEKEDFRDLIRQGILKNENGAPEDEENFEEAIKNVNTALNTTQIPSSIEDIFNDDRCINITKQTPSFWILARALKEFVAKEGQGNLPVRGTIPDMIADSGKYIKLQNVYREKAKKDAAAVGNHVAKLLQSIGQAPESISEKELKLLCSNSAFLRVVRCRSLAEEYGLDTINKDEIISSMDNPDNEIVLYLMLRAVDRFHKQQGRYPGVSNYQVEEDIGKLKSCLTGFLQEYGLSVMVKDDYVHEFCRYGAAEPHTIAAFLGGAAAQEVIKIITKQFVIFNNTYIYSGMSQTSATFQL

SUMO-activating enzyme [4] = biological target: T1, SUMO-activating enzyme; experiment: Inhibition of SAE in human HCT116 cells assessed as reduction in redistribution of SUMO2/3 proteins from nucleus to cytosol incubated for 4 hrs by immunofluorescence assay; type: cell-based, HCT-116
Method in brief: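 HCT-116 cells exposed to compound across a concentration range for 4 h, then stained with anti-SUMO2/3 monoclonal antibody. Automated imaging scored the nuclear (inner) to cytoplasmic (outer) SUMO2/3 ratio. IC50 taken from the dose response.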

SUMO-activating enzyme [5] = biological target: T1, SUMO-activating enzyme; experiment: Inhibition of SAE in human HCT116 cells assessed as redistribution of SUMO2/3 proteins from nucleus to cytosol preincubated for 2 hrs followed by compound washout and measured immediately by immunofluorescence assay; type: cell-based, HCT-116
Method in brief: (§1)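 Washout format of the SUMO2/3 immunofluorescence assay in HCT116 cells. Cells were exposed to a range of concentrations for 2 h, then washed free of compound.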

SUMO-activating enzyme [6] = biological target: T1, SUMO-activating enzyme; experiment: Inhibition of SAE in human HCT116 cells assessed as redistribution of SUMO2/3 proteins from nucleus to cytosol preincubated for 2 hrs followed by compound washout and measured after 8 hrs by immunofluorescence assay; type: cell-based, HCT-116; method in brief: as §1
SUMO-activating enzyme [7] = biological target: T1, SUMO-activating enzyme; experiment: Inhibition of SAE (unknown origin) using SUMO1 as substrate incubated for 60 mins in presence of ATP and PPi by pyrophosphate exchange assay; type: protein-complex assay
Method in brief: (§2)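 Pyrophosphate exchange assay of E1 activity at 1 mM ATP. Substrates were SUMO1 or SUMO2 for SAE, Ub for UAE and Nedd-8 for NAE.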

SUMO-activating enzyme [8] = biological target: T1, SUMO-activating enzyme; experiment: Inhibition of SAE (unknown origin) using SUMO2 as substrate incubated for 60 mins in presence of ATP and PPi by pyrophosphate exchange assay; type: protein-complex assay; method in brief: as §2
[9] = Inhibition of UAE (unknown origin) using Ub as substrate incubated for 60 mins in presence of ATP and PPi by pyrophosphate exchange assay; set-up: species or system Homo sapiens; method in brief: as §2
NEDD8 activating enzyme [10] = biological target: T2, NEDD8 activating enzyme; experiment: Inhibition of NAE (unknown origin) using Nedd-8 as substrate incubated for 60 mins in presence of ATP and PPi by pyrophosphate exchange assay; type: protein-complex assay; method in brief: as §2
SUMO-activating enzyme [11] = biological target: T1, SUMO-activating enzyme; experiment: Inhibition of SAE in human HCT116 cells assessed as reduction in conjugation of SUMO proteins to UBC9 by Western blot analysis; type: cell-based, HCT-116
Method in brief: (§3)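 HCT116 cells, quantitative Western blot of E2–UBL conjugates. Read-outs were SUMO–UBC9 for SAE, ubiquitin–[…] for UAE and Nedd-8–[…] for NAE.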

NEDD8 activating enzyme [12] = biological target: T2, NEDD8 activating enzyme; experiment: Inhibition of NAE in human HCT116 cells assessed as reduction in conjugation of Nedd8 […] by Western blot analysis; type: cell-based, HCT-116; method in brief: as §3

T1 sequence (Q9UBE0 whole entry): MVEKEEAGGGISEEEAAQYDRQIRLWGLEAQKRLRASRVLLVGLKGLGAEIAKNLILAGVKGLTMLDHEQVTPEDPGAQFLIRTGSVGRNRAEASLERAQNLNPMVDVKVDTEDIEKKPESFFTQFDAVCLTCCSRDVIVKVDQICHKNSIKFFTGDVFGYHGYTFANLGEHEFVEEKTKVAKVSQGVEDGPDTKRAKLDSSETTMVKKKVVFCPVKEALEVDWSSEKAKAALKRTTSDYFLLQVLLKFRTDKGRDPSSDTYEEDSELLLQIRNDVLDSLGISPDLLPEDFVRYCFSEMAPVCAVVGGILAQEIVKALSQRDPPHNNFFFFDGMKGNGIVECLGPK
T1 sequence (Q9UBT2 whole entry): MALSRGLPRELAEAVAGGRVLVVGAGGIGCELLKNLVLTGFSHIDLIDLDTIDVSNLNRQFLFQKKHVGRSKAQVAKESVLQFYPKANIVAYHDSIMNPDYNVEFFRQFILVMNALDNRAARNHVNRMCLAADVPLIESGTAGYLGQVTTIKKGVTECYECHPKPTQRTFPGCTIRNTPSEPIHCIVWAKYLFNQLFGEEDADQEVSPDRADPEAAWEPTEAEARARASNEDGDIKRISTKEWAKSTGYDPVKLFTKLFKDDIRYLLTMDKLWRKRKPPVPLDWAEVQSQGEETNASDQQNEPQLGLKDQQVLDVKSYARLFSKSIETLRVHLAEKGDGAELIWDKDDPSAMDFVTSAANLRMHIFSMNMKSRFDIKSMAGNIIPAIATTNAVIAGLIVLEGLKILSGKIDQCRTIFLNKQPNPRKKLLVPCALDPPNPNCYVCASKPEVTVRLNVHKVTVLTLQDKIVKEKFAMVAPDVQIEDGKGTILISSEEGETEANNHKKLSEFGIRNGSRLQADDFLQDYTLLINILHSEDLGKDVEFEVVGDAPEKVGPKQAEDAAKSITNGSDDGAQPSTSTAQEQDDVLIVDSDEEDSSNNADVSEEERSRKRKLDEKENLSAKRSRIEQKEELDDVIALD

Row | SMILES | IC50 [2] [nM] | IC50 (NEDD8 activating enzyme [3]) [nM] | IC50 [9] [nM] | IC50 (NEDD8 activating enzyme [10]) [nM] | IC50 (NEDD8 activating enzyme [12]) [nM] | IC50 (SUMO-activating enzyme [1]) [nM] | IC50 (SUMO-activating enzyme [4]) [nM] | IC50 (SUMO-activating enzyme [5]) [nM] | IC50 (SUMO-activating enzyme [6]) [nM] | IC50 (SUMO-activating enzyme [7]) [nM] | IC50 (SUMO-activating enzyme [8]) [nM] | IC50 (SUMO-activating enzyme [11]) [nM]
1 | NS(=O)(=O)OC[C@H]1C[C@@H](Nc2ncncc2C(=O)c2cc(C3OCCc4ccc(Cl)cc43)cs2)C[C@@H]1O (stereo partly drawn) | > 1000 | 450 |  |  |  | 0.5 | 8 | 7 | 22 |  |  | 
2 | NS(=O)(=O)OC[C@H]1C[C@@H](Nc2ncncc2C(=O)c2cc(C3NCCc4ccc(Cl)cc43)cs2)C[C@@H]1O (stereo partly drawn) | > 1000 | > 1000 |  |  |  | 0.8 | 27 | 167 | 142 |  |  | 
3 | Cc1sc(C(=O)c2cncnc2N[C@@H]2C[C@H](COS(N)(=O)=O)[C@@H](O)C2)cc1C1OCCc2cccnc21 (stereo partly drawn) | > 1000 | 507 |  |  |  | 0.2 |  | 19 | 64 |  |  | 
4 | NS(=O)(=O)OC[C@H]1C[C@@H](Nc2ncncc2C(=O)c2cc(C3NCCc4ccc(Cl)cc43)c(Cl)s2)C[C@@H]1O (stereo partly drawn) | > 1000 | > 1000 |  |  |  | 0.4 | 7 | 9 | 17 |  |  | 
5 | NC(c1cccc(Cl)c1)c1cc(C(=O)c2cncnc2N[C@@H]2C[C@H](COS(N)(=O)=O)[C@@H](O)C2)sc1Cl (stereo partly drawn) | > 1000 | 861 |  |  |  | 0.4 | 10 | 17 | 39 |  |  | 
6 | NS(=O)(=O)OC[C@H]1C[C@@H](Nc2ncncc2C(=O)c2cc(C(O)c3cccc(Cl)c3)cs2)C[C@@H]1O (stereo in doubt; 31) |  | 216 |  |  |  | 0.2 | 55 | 43 | 955 |  |  | 
7 | CC(O)(c1cccc(Cl)c1)c1csc(C(=O)c2cncnc2N[C@@H]2C[C@H](COS(N)(=O)=O)[C@@H](O)C2)c1 (stereo partly drawn) | > 1000 | 343 |  |  |  | 0.2 | 12 | 19 | 233 |  |  | 
8 | CC(N)(c1cccc(Cl)c1)c1csc(C(=O)c2cncnc2N[C@@H]2C[C@H](COS(N)(=O)=O)[C@@H](O)C2)c1 (stereo partly drawn) | > 1000 | > 1000 |  |  |  | 0.3 | 16 | 29 | 101 |  |  | 
9 | NS(=O)(=O)OC[C@H]1C[C@@H](Nc2ncncc2C(=O)c2cc(C(O)c3cccc(Cl)c3)c(Cl)s2)C[C@@H]1O (stereo partly drawn) | > 1000 | 341 |  |  |  | 0.3 | 9 | 17 | 70 |  |  | 
10 | NC(c1cccc(Cl)c1)c1csc(C(=O)c2cncnc2N[C@@H]2C[C@H](COS(N)(=O)=O)[C@@H](O)C2)c1 (stereo in doubt; 33) |  | > 1000 |  |  |  | 0.7 | 50 | 83 | 499 |  |  | 
11 | NS(=O)(=O)OC[C@H]1C[C@@H](Nc2ncncc2C(=O)c2cc(Cc3cccc(Cl)c3)c(Cl)s2)C[C@@H]1O | > 1000 | 681 |  |  |  | 3.6 | 108 | 184 | 1400 |  |  | 
12 | NS(=O)(=O)OC[C@H]1C[C@@H](Nc2ncncc2C(=O)c2cc(C3NCCc4ccccc43)cs2)C[C@@H]1O (stereo partly drawn) | > 1000 | > 1000 |  |  |  | 1 | 78 | 365 | 503 |  |  | 
13 | Cc1sc(C(=O)c2cncnc2N[C@@H]2C[C@H](COS(N)(=O)=O)[C@@H](O)C2)cc1C(N)c1cccc(Cl)c1 (stereo partly drawn) | > 1000 | 235 |  |  |  | 0.2 | 16 | 19 | 38 |  |  | 
14 | NS(=O)(=O)OC[C@H]1C[C@@H](Nc2ncncc2C(=O)c2cc(C3OCCc4ccc(Cl)cc43)c(Cl)s2)C[C@@H]1O (stereo partly drawn) | > 1000 | > 1000 |  |  |  | 1 | 8 | 10 | 14 |  |  | 
15 | NS(=O)(=O)OC[C@H]1C[C@@H](Nc2ncncc2C(=O)c2csc(Cc3cccc(Br)c3)c2)C[C@@H]1O | > 1000 | 523 |  |  |  | 18 | 4930 |  |  |  |  | 
16 | NS(=O)(=O)OC[C@H]1C[C@@H](Nc2ncncc2C(=O)c2cc(C(O)c3cccc(Cl)n3)c(Cl)s2)C[C@@H]1O (stereo partly drawn) | > 1000 | 340 |  |  |  | 0.2 | 14 | 16 | 142 |  |  | 

The next compounds have a lower IC50 (NEDD8 activating enzyme [3]) than those just listed; values first:

Row | IC50 [2] [nM] | IC50 (NEDD8 activating enzyme [3]) [nM] | IC50 [9] [nM] | IC50 (NEDD8 activating enzyme [10]) [nM] | IC50 (NEDD8 activating enzyme [12]) [nM] | SMILES | IC50 (SUMO-activating enzyme [1]) [nM] | IC50 (SUMO-activating enzyme [4]) [nM] | IC50 (SUMO-activating enzyme [5]) [nM] | IC50 (SUMO-activating enzyme [6]) [nM] | IC50 (SUMO-activating enzyme [7]) [nM] | IC50 (SUMO-activating enzyme [8]) [nM] | IC50 (SUMO-activating enzyme [11]) [nM]
17 | > 1000 | 64 |  |  |  | Cc1sc(C(=O)c2cncnc2N[C@@H]2C[C@H](COS(N)(=O)=O)[C@@H](O)C2)cc1C(O)c1cccc(Cl)c1 (stereo partly drawn) | 0.3 | 6 | 8 | 21 |  |  | 
18 | > 1000 | 198 |  |  |  | NS(=O)(=O)OC[C@H]1C[C@@H](Nc2ncncc2C(=O)c2cc([C@@H]3OCCc4ccccc43)cs2)C[C@@H]1O | 0.4 | 4 | 5 | 39 |  |  | 
19 | > 1000 | 190 | > 1000 | 2600 | > 5000 | NS(=O)(=O)OC[C@H]1C[C@@H](Nc2ncncc2C(=O)c2ccn(Cc3ccccc3)n2)C[C@@H]1O | 2 | 71 |  |  | 11 | 69 | 13
20 | > 1000 | 32 |  |  |  | Cc1sc(C(=O)c2cncnc2N[C@@H]2C[C@H](COS(N)(=O)=O)[C@@H](O)C2)cc1Cc1cccc(Cl)c1 | 1.2 | 19 | 66 | 403 |  |  | 
21 | > 1000 | 114 |  |  |  | NS(=O)(=O)OC[C@H]1C[C@@H](Nc2ncncc2C(=O)c2cc(C(O)c3cccc(Cl)c3)cs2)C[C@@H]1O (stereo in doubt; 30) | 1 | 660 | 1210 | > 10000 |  |  | 
22 | 616 | 31 |  |  |  | CC(O)(c1csc(C(=O)c2cncnc2N[C@@H]2C[C@H](COS(N)(=O)=O)[C@@H](O)[C@H]2O)c1)c1cccc(Br)n1 (stereo partly drawn) | 0.1 | 47 | 251 | 361 |  |  | 
23 | > 1000 | 203 |  |  |  | Cc1sc(C(=O)c2cncnc2N[C@@H]2C[C@H](COS(N)(=O)=O)[C@@H](O)C2)cc1C1OCCc2ccc(Cl)nc21 (stereo partly drawn) | 0.1 | 20 | 18 | 89 |  |  | 
24 | > 1000 | 102 |  |  |  | Cc1sc(C(=O)c2cncnc2N[C@@H]2C[C@H](COS(N)(=O)=O)[C@@H](O)C2)cc1C1OCCc2ccccc21 (stereo partly drawn) | 0.3 | 6 | 4 | 14 |  |  | 
